Screening data: PubChem BioAssay, several laboratories
CYP2C9 inhib – human CYP2C9 inhibition; P11712; CYP2C9 Supersomes, luciferin-H conversion, luminescence; inhibition, % at 5 µM; 96,000 tested, 20% active; AID 777;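 active means blocking of liver enzyme CYP2C9 beyond about 50% at 5 µM, limit read from the data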
Target sequence (P11712 whole entry, looked up): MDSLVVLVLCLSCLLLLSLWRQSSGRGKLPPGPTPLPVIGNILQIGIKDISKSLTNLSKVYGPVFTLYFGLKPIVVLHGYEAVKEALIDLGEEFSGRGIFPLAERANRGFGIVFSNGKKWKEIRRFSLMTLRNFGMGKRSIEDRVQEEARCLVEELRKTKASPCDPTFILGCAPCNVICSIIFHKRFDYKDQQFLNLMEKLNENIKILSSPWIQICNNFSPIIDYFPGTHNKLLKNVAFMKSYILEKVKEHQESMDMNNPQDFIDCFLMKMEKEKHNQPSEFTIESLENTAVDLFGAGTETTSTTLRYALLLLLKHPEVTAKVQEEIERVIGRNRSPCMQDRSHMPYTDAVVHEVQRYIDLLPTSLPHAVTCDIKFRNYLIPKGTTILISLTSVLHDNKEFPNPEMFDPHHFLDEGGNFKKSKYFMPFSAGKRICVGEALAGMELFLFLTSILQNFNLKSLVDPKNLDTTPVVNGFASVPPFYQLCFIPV
Ecoli WT expand – blocks growth of wild type E. coli BW25113; OD600 absorbance; growth inhibition, % at 100 µM; 98,000 tested, 0.15% active; AID 710;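 active means growth inhibition above about 50% at one test dose, limit read from the data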;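 further: growth measured after 20 h incubation at 37 °C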
CYP2C9 act – CYP2C9 (human) activation; AID 1024; 96,000 tested, 1.4% active; P11712; recombinant CYP2C9, luciferin-H conversion, luminescence; stronger effect = higher value; factor 1 = untreated enzyme, 0 = blocked; activation factor at 5 µM;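 active means activation factor of 2 or more for CYP2C9 at a 5 µM dose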;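 further: 0 = sulfaphenazole-blocked wells and 1 = vehicle-only wells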
CYP2C19 act – cytochrome P450 2C19 (human) activation | recombinant CYP2C19, luciferin-H EGE luminescence; stronger effect = higher value; 0 = fully inhibited enzyme, 1 = untreated enzyme | activation factor at 5 µM | 96,000 tested, under 10 active;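 active means activation factor of at least 2 at 5 µM in the primary screen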;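 further: 0 = wells with 2.5 mM tranylcypromine and 1 = vehicle-only wells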
tolC growth inh – growth inhibitors of E. coli BW25113 tolC mutant. OD615. growth inhibition, % at 10 µM (by protocol). 65,000 tested, 2.2% active. AID 573;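 active means growth inhibition at or above a cutoff equal to the mean over every tested compound plus 3 SD, cut at about 60% in these data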;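 further: growth measured after 20 h incubation at 37 °C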
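Test system: E. coli BW25113 ΔtolC::kan bacteria | Medium: Kanamycin-containing LB broth (50 µg/mL) | Dosing: One dose of 10 µM final | Times: 20 h incubation with compound, 37 °C | Detection: Optical density read at 615 nm | Read-out basis: Percent growth inhibition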
CYP2C19 inhib – blocks human cytochrome P450 2C19 | CYP2C19 Supersomes, luciferin-H EGE luminescence, 30 min | inhibition, % at 5 µM | 96,000 tested, 21% active | P33261;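 active means CYP2C19 inhibition above a set limit at 5 µM in the primary screen, cut at about 50% in these data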;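 further: plate controls were negative control wells for no effect and 2.5 mM tranylcypromine positive control for full effect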
Starred values were filed as active, the others as inactive; x = no result given. In the library only some 29% were active in any assay of this set; here they are far more common.

SMILES	CYP2C9 inhib	Ecoli WT expand	CYP2C9 act	CYP2C19 act	tolC growth inh	CYP2C19 inhib
COc1ccc(OC)c(-c2[nH]nc3c2C(c2ccco2)C(C#N)=C(N)O3)c1 (stereo unspecified)	38.8	-7.0	0.6	0.2	5.6	80.4*
COc1cc(NC(=O)c2cc(-n3cnnc3)ccc2Cl)cc(OC)c1	6.6	1.0	0.9	0.9	-2.4	10.8
O=C(CSCc1ccc(F)cc1)N1CCOCC1	15.9	1.0	0.8	0.4	x	55.9*
CCCC1(c2ccccc2)NC(=O)N(CC(=O)Nc2sc(-c3ccccc3)cc2C(=O)OCC)C1=O (stereo unspecified)	60.3*	-14.0	0.4	0.9	x	5.3
O=C(c1cc2ccccc2oc1=O)N1CCSC1c1ccco1 (stereo unspecified)	-154.9	2.0	2.5*	0.4	-4.9	55.6*
COC(=O)CNC(=O)c1c(-c2ccccc2Cl)noc1C	-4.9	-8.0	1	0.9	-19.1	10.6
COc1ccc(C(=O)NCCCn2ccnc2)cc1	28.2	-3.0	0.7	0.1	-9.6	89.0*
N#Cc1nc(-c2ccccc2)oc1NCCN1CCCCC1	9.4	14.0	0.9	0.6	-5.0	37.9
C=CCNC(=O)CCNS(=O)(=O)c1ccc(Br)cc1	-58.8	8.0	1.6	0.8	-3.8	20.5
CC(C)[C@H](N)c1nnc(SC/C=C/c2ccccc2)o1	15.6	12.0	0.8	0.2	x	82.5*
O=C(OCC(=O)N(C1CCCCC1)C1CCCCC1)c1cnccn1	-6.5	9.0	1.1	0.5	3.9	54.0*
CCCn1c(NCCO)nc2ccccc21	4.7	6.0	1	0.9	x	11.4
[N-]=[N+]=CC(=O)c1ccnc(C(=O)C=[N+]=[N-])c1	4.7	55.0*	1	1.1	8.0	-5.4
CCOC(=O)C1=C(C)Nc2ncnn2C1c1cccnc1 (stereo unspecified)	8.1	-4.0	0.9	0.9	x	5.4
COC(=O)c1cccc(S(=O)(=O)N(Cc2ccco2)Cc2cc3cc(OC)c(OC)cc3[nH]c2=O)c1	23.2	-4.0	0.8	0.9	x	13.0
Cc1ccc(/C=C/C(=O)c2cc(Br)ccc2OC(=O)c2ccco2)cc1	75.6*	-15.0	0.2	0.2	x	83.2*
Cc1cc(Nc2ccc(Cl)cc2)n(-c2cccc(Cl)c2)n1	98.0*	1.0	0	0	x	98.7*
COc1ccccc1N(C)S(=O)(=O)c1ccc(C(=O)OCC(=O)NCc2ccco2)cc1	87.7*	-6.0	0.1	0.7	28.9	35.0
CC(C)C(CC(=O)NCc1ccco1)c1ccco1 (stereo unspecified)	24.5	7.0	0.8	0.8	x	16.9
O=C(CCOc1ccccc1)NCC(c1ccco1)N1CCCCC1 (stereo unspecified)	1.9	-4.0	1	0.3	-6.5	65.8*
C=CCN(CC=C)C(=O)Cc1ccc(F)cc1	-18.9	-1.0	1.2	0.7	3.8	25.8
COc1ccc(-c2nc(CSCC(=O)N3CCN(C(=O)c4ccco4)CC3)c(C)o2)cc1OC	39.4	0.0	0.6	0.6	-9.3	39.7
Cc1ccc2nc(SCCC(=O)O)cc(C)c2c1	8.9	-2.0	0.9	1	x	0.6
CC(C)(C)NS(=O)(=O)c1ccc(-c2csnn2)s1	28.1	3.0	0.7	0.1	x	93.1*
COc1ccc(S(=O)(=O)NC(C)C(=O)Nc2ccccc2C(F)(F)F)cc1 (stereo unspecified)	-25.0	-6.0	1.3	0.7	x	33.1
SMILES	CYP2C9 inhib	Ecoli WT expand	CYP2C9 act	CYP2C19 act	tolC growth inh	CYP2C19 inhib
CCc1nnc(SCC(=O)Nc2ccc3c(c2)OCO3)o1	44.6	14.0	0.6	0.3	x	71.7*
O=C(CN1C(=O)CSc2ccccc21)NCCC1=CCCCC1	-3.5	-3.0	1	0.8	-3.4	23.1
Cc1cc(C(=O)NCCCN2CC(C)CC(C)C2)n(-c2ccccc2)n1 (stereo unspecified)	-2.9	6.0	1	1.1	x	-7.4
C=C1CC2C=C(NC(C)=O)CC(C1)C2 (stereo unspecified)	4.0	1.0	1	0.8	6.7	20.2
O=C1C(Nc2cccc(O)c2)=C(N2CCCCC2)C(=O)c2ccccc21	61.7*	-14.0	0.4	0.6	x	38.7
O=C(COC(=O)c1cc(S(=O)(=O)N2CCCCC2)ccc1N1CCOCC1)NC1CCCCC1	44.5	6.0	0.6	0.7	12.5	32.1
Cc1ccnc(N/C=C(\C#N)c2nc(-c3cccc(Br)c3)cs2)c1	31.1	-17.0	0.7	0.7	x	32.6
O=C(C/C=N/OCc1ccc(F)cc1Cl)c1cnc(-c2ccccc2)s1	45.3	-12.0	0.5	0.5	x	53.4*
Cc1ccccc1NS(=O)(=O)c1cc(S(C)(=O)=O)ccc1Cl	37.1	-1.0	0.6	0.7	-8.8	28.5
Cn1nc(OCc2ccccc2)ccc1=O	2.3	3.0	1	1	-18.6	2.1
CCOc1ccccc1-c1cc(-c2ccc(OC)cc2)nc2c1c(=O)n(C)c(=O)n2C	28.0	x	0.7	1.1	18.1	-7.1
O=C(c1ccc(F)cc1)N1CCN(Cc2ccccc2Br)CC1	68.9*	2.0	0.3	0	18.9	97.5*
Cc1ccsc1C1Nc2ccc3ncccc3c2C2=C1C(=O)CCC2 (stereo unspecified)	84.8*	-3.0	0.2	0.1	x	89.9*
Cc1nonc1NCn1nnc2ccccc21	47.9	12.0	0.5	0.9	x	13.3
O=C(NCCn1ccc2ccccc21)c1ccc(S(=O)(=O)N2CCOCC2)cc1	22.3	1.0	0.8	1.1	-0.6	-9.8
CC(C)CCn1c(Oc2ccc(Cl)cc2)nc2c1c(=O)n(C)c(=O)n2C	6.5	-20.0	0.9	0.9	x	11.3
Cc1ccc(NC(=S)NC(NC(=O)c2ccco2)C(Cl)(Cl)Cl)cc1 (stereo unspecified)	92.4*	23.0	0.1	0.8	x	18.4
Cn1c(SCC(=O)N(Cc2ccccc2)C(C)(C)C)nc2ccccc21	-38.2	1.0	1.4	0.5	x	50.4*
CCOc1ccc(-c2noc(-c3cccnc3)n2)cc1OC	3.2	1.0	1	0.8	-9.8	21.2
COc1cc(CCC(=O)OCn2nnc3ccccc3c2=O)cc(OC)c1OC	1.0	-1.0	1	1	-4.9	-4.6
COc1ccc(-c2c(C#N)c(C)nc3c2C(=O)c2ccccc2-3)cc1	48.0	-3.0	0.5	0.4	x	56.6*
COc1ccccc1NC(=O)CN(Cc1ccco1)C(=O)c1cccs1	27.1	4.0	0.7	0.8	-1.0	16.2
COc1ccc(C)cc1S(=O)(=O)N(C)CC(=O)NCc1ccco1	51.4*	1.0	0.5	0.7	-5.2	27.0
Cc1sc(NC(=O)c2ccco2)c(C(c2cccnc2)N2CCCC2)c1C (stereo unspecified)	53.4*	-8.0	0.5	0.7	x	33.1
CCn1c(=O)c(-[n+]2ccccc2)c(O)c2ccccc21	-17.0	-3.0	1.2	1	-10.7	1.9
